Converted amounts (≈) assume the structure as drawn. A value given as a limit tells only on which side of the number the result lay.

The results in this text go back to ChEMBL document CHEMBL2429794, “Tuning the antibacterial activity of amphiphilic neamine derivatives and comparison to paromamine homologues” (J Med Chem, 2013).

Assay [1] has as its system Staphylococcus aureus. As to the kind of experiment: Antibacterial activity against Staphylococcus aureus expressing aminoglycoside-[…] after 24 hrs by geometric microdilution method. Format: functional. Put shortly: (§1)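 Broth cultures were incubated in plates at 37 °C, and growth was read as absorbance at 650 nm after 1, 4, 7 and 24 h. Ampicillin (16 mg/L) was the positive control and DMSO the negative control. Each MIC (μg/mL) is the average of at least three determinations.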
(In general: In broth dilution the organism is exposed to a series of concentrations in liquid medium.)

Assay [2] deals with Staphylococcus aureus. As to the kind of experiment: Antibacterial activity against Staphylococcus aureus expressing aminoglycoside-3'-O-phosphoryltransferase after 24 hrs by geometric microdilution method. Format: functional. Put shortly:
as §1

Assay [3] relates to Staphylococcus aureus. As to the kind of experiment: Antibacterial activity against Staphylococcus aureus expressing aminoglycoside-6'-N-acetyltransferase/2''-O-phosphoryltransferase after 24 hrs by geometric microdilution method. Format: functional. Put shortly: as §1
The subject of assay [4] is Staphylococcus aureus. Description: Antibacterial activity against fluoroquinolone-resistant Staphylococcus aureus 1199B expressing NorA efflux pump after 24 hrs by geometric microdilution method. Type of assay: functional. An outline of the steps: as §1
The test system of assay [5] is Staphylococcus aureus. Description: microbe, parasite or virus in culture. The settings on record: ATCC 25923, 24 h.
The test system of assay [6] is Escherichia coli. As to the kind of experiment: Antibacterial activity against Escherichia coli L58058.1 expressing ANT2''-1A after 24 hrs by geometric microdilution method. Format: functional. The settings on record: L58058.1, 24 h.
Assay [7] has as its system Escherichia coli. As to the kind of experiment: Antibacterial activity against Escherichia coli PAZ505H8101 expressing AAC6'-1B after 24 hrs by geometric microdilution method. Format: functional. Conditions: PAZ505H8101, 24 h.
The test system of assay [8] is Klebsiella pneumoniae. Description: Antibacterial activity against Klebsiella pneumoniae ATCC 700603 after 24 hrs by geometric microdilution method. Conditions: ATCC 700603, 24 h. Type of assay: functional.
The test system of assay [9] is Pseudomonas aeruginosa. As to the kind of experiment: Antibacterial activity against Pseudomonas aeruginosa PA22 (PT629) expressing MexXY after 24 hrs by geometric microdilution method. Format: functional.
The subject of assay [10] is Pseudomonas aeruginosa. As to the kind of experiment: Antibacterial activity against Pseudomonas aeruginosa F03 expressing AAC6'-2A after 24 hrs by geometric microdilution method. Conditions: F03, 24 h. Type of assay: functional.
For assay [11], the system named is Pseudomonas aeruginosa. As to the kind of experiment: Antibacterial activity against Pseudomonas aeruginosa ATCC 27853 after 24 hrs by geometric microdilution method. The settings on record: ATCC 27853, 24 h. Format: functional.
Assay [12] has as its system Acinetobacter lwoffii. As to the kind of experiment: Antibacterial activity against Acinetobacter lwoffii AI.88-483 expressing APH3'-6A after 24 hrs by geometric microdilution method. Format: functional. The settings on record: AI.88-483, 24 h.
For assay [13], the system named is Acinetobacter lwoffii. As to the kind of experiment: Antibacterial activity against Acinetobacter lwoffii ATCC 17925 after 24 hrs by geometric microdilution method. Type of assay: functional. The settings on record: ATCC 17925, 24 h.
The subject of assay [14] is Escherichia coli. As to the kind of experiment: microbe, parasite or virus in culture. The settings on record: ATCC 25922, 24 h.
Assay [15] concerns Staphylococcus aureus. As to the kind of experiment: Antibacterial activity against vancomycin-resistant Staphylococcus aureus VRS2 after 24 hrs by geometric microdilution method. Format: functional. Conditions: VRS2, 24 h. An outline of the steps: as §1
Assay [16] has as its system Staphylococcus aureus. Description: Antibacterial activity against healthcare-acquired methicillin-resistant Staphylococcus aureus ATCC 33592 after 24 hrs by geometric microdilution method. Type of assay: functional. The settings on record: ATCC 33592, 24 h. Put shortly: as §1

`NC[C@H]1O[C@H](O[C@H]2[C@H](O)[C@@H](OCc3ccccc3)[C@H](N)C[C@@H]2N)[C@H](N)[C@@H](OCc2ccccc2)[C@@H]1O`: the MIC in [1], in [2], in assay [3], in assay [4] and in assay [5] was more than 128 µg/mL throughout.
Regarding `NC[C@H]1O[C@H](O[C@H]2[C@H](O)[C@@H](O[C@H]3O[C@H](CO)[C@@H](O)[C@H](N)[C@H]3O)[C@H](N)C[C@@H]2N)[C@H](N)C[C@@H]1O` [TOBRAMYCIN], the MIC came to 64 µg/mL (≈ 137 µM) in [6]; 32 µg/mL (≈ 68.4 µM) in [7]; 4 µg/mL (≈ 8.56 µM) in assay [8]; 1 µg/mL (≈ 2.14 µM) in assay [9]; 128 µg/mL (≈ 274 µM) in [10]; 0.5 µg/mL (≈ 1.07 µM) in assay [11]. Further, the results for the MIC in assay [12], in assay [13] and in [14] were 1 µg/mL (≈ 2.14 µM), 0.5 µg/mL (≈ 1.07 µM) and 0.5 µg/mL (≈ 1.07 µM), respectively.
In the case of `NCC[C@H](O)C(=O)N[C@@H]1C[C@H](N)[C@@H](O[C@H]2O[C@H](CN)[C@@H](O)[C@H](O)[C@H]2O)[C@H](O)[C@H]1O[C@H]1O[C@H](CO)[C@@H](O)[C@H](N)[C@H]1O` [AMIKACIN], the MIC in assay [6] came to 2 µg/mL (≈ 3.42 µM); in assay [7] it was 64 µg/mL (≈ 109 µM); in [8], 0.5 µg/mL (≈ 0.854 µM); in [9], 8 µg/mL (≈ 13.7 µM); in [10], 4 µg/mL (≈ 6.83 µM); in assay [11], 2 µg/mL (≈ 3.42 µM). For the same compound, the figures for the MIC in [12], in [13] and in assay [14] were more than 128 µg/mL, 0.5 µg/mL (≈ 0.854 µM) and 4 µg/mL (≈ 6.83 µM), respectively.
For `CCCCO[C@@H]1[C@@H](N)[C@@H](O[C@H]2[C@H](O)[C@@H](OCCCC)[C@H](N)C[C@@H]2N)O[C@H](CN)[C@H]1O`, the MIC in assay [6], in [7], in [8], in assay [9], in assay [10] and in assay [11] was more than 128 µg/mL throughout. The MIC in assay [12] was more than 128 µg/mL; in assay [13] it was 64 µg/mL (≈ 147 µM); in assay [15], more than 128 µg/mL; in assay [16] it was more than 128 µg/mL; in assay [1], more than 128 µg/mL; in assay [2], more than 128 µg/mL. Moreover, the MIC in assay [3] is 128 µg/mL (≈ 295 µM); in [4], more than 128 µg/mL; in assay [14], more than 128 µg/mL; in [5] it was more than 128 µg/mL.
Take `NC[C@H]1O[C@H](O[C@H]2[C@H](O)[C@@H](OCc3ccccc3)[C@H](N)C[C@@H]2N)[C@H](N)[C@@H](OCc2ccccc2)[C@@H]1OCc1ccccc1`: the MIC in [6], in assay [7], in assay [8], in [9], in assay [10] and in assay [11] was more than 128 µg/mL in each case. In addition, the MIC in assay [12] is more than 128 µg/mL; in assay [13], more than 128 µg/mL; in [15], 64 µg/mL (≈ 108 µM); in assay [16] it was more than 128 µg/mL; in assay [1], more than 128 µg/mL; in assay [2] it was more than 128 µg/mL. Moreover, the MIC in [3], in assay [4], in assay [14] and in [5] was more than 128 µg/mL throughout.
For the compound `CCCCO[C@@H]1[C@@H](N)[C@@H](O[C@H]2[C@H](O)[C@@H](OCCCC)[C@H](N)C[C@@H]2N)O[C@H](CN)[C@H]1OCCCC`, the MIC in assay [6], in [7], in [8], in [9], in assay [10] and in [11] was more than 128 µg/mL each time. For the same compound, the MIC in [12], in [13], in assay [15], in assay [16], in assay [1] and in assay [2] was more than 128 µg/mL throughout. For the same compound, the MIC in assay [3], in [4], in assay [14] and in assay [5] was more than 128 µg/mL throughout.
